Source: ChEMBL document CHEMBL1143907, “Synthesis, nicotinic acetylcholine receptor binding, and pharmacological properties of 3'-(substituted phenyl)deschloroepibatidine analogs” (Bioorg Med Chem, 2008)

Legend:
Mus musculus [1] = test: Antinociceptive activity in acute pain mouse model at 10 mg/kg, sc by tail flick method; type: functional; details: route subcutaneous
Outline: (§1)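 Mice, tail-flick assay: heat lamp aimed at the tail, with latency to flick recorded. Each mouse's baseline (2–4 s) was taken before treatment, and test latency was taken after sc dosing. Response was expressed as %MPE = [(test−control)/(maximum latency−control)×100]. ED50 values are reported with confidence limits, or as percent effect at the individual dose.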

Mus musculus [2] = test: Effect on locomotor activity in sc dosed mouse assessed as spontaneous activity; type: functional
Outline: (§2)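 Mice were placed in individual photocell activity cages 5 min after sc saline (0.9%) or analog. Photobeam interruptions (two banks of eight cells) were counted over the next 10 min. Data are the number of interruptions, and ED50 is reported with confidence limits or as percent effect at a dose.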

[3] = biological target: Neuronal acetylcholine receptor; alpha4/beta2 (Rattus norvegicus, UniProt P09483+P12390); test: Displacement of [3H]epibatidine from alpha-4-beta-2 nAChR in rat cerebral cortex; type: tissue-based
Mus musculus [4] = test: Inhibition of nicotine-induced antinociception in sc dosed acute pain mouse model by tail flick method; type: functional
[5] = biological target: Neuronal acetylcholine receptor subunit alpha-7 (Rattus norvegicus, UniProt Q05941); test: Displacement of [125I]iodoMLA from alpha-7 nAChR in rat cerebral cortex; type: tissue-based
Mus musculus [6] = test: Effect on rectal temperature in mouse at 1000 […], sc; type: functional; details: route subcutaneous
Outline: (§3)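 Rectal temperature was read with a thermistor probe inserted 24 mm, just before and at several times after sc saline or analog. The pre/post difference was calculated per mouse. Laboratory ambient temperature was 21–24 °C.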

Mus musculus [7] = test: Antinociceptive activity in acute pain mouse model at 10 mg/kg, sc by hot plate method; type: functional; details: route subcutaneous
Outline: (§4)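 Mice were placed in a 10-cm glass cylinder on a hot plate held at 55.0 °C. Two control latencies, at least 10 min apart, were taken per mouse (normal 8–12 s). The endpoint was a jump or paw lick, and animals were tested 5 min after sc injection. Response was expressed as %MPE from test, control and maximum latencies. ED50 values are given with confidence limits, or as percent effect at a dose.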

Mus musculus [8] = test: Inhibition of nicotine-induced antinociception in acute pain mouse model at 100 ug/kg, sc by hot plate method; type: functional; parameters: scale not given: the % may be the effect or the level left
Mus musculus [9] = test: […] in mouse assessed as inhibition of nicotin induced hypothermia at 10 mg/kg, sc; type: functional; parameters: scale not given: the % may be the effect or the level left; details: route subcutaneous
Mus musculus [10] = test: Inhibition of nicotine-induced antinociception in acute pain mouse model at 10 ug/kg, sc by tail flick method; type: functional; parameters: scale not given: the % may be the effect or the level left
Mus musculus [11] = test: Inhibition of nicotine-induced antinociception in acute pain mouse model at 10 ug/kg, sc by hot plate method; type: functional; parameters: scale not given: the % may be the effect or the level left
Mus musculus [12] = test: Agonist activity in sc dosed mouse assessed as induction of hypothermia
[13] = biological target: Neuronal acetylcholine receptor subunit alpha-7 (Rattus norvegicus) (UniProt Q05941); test: Displacement of [125I]iodoMLA from alpha-7 nAChR in rat cerebral cortex at 50 nM; type: tissue-based
Mus musculus [14] = test: Inhibition of nicotine-induced antinociception in acute pain mouse model at 1000 ug/kg, sc by hot plate method; type: functional; parameters: scale not given: the % may be the effect or the level left
Mus musculus [15] = test: Effect on rectal temperature in mouse at 10 mg/kg, sc; type: functional; details: route subcutaneous; outline: as §3
Mus musculus [16] = test: Inhibition of nicotine-induced antinociception in sc dosed acute pain mouse model by hot plate method; type: functional
Mus musculus [17] = test: Effect on rectal temperature in mouse at 2000 […], sc; type: functional; details: route subcutaneous; outline: as §3
Mus musculus [18] = test: Antinociceptive activity in acute pain mouse model at 20 mg/kg, sc by hot plate method; type: functional; details: route subcutaneous; outline: as §4
Mus musculus [19] = test: Antinociceptive activity in acute pain mouse model at 20 mg/kg, sc by tail flick method; type: functional; details: route subcutaneous; outline: as §1
Mus musculus [20] = test: […] in mouse assessed as inhibition of nicotin induced hypothermia at 20 mg/kg, sc; type: functional; parameters: scale not given: the % may be the effect or the level left; details: route subcutaneous
Mus musculus [21] = test: Effect on rectal temperature in mouse at 100 […], sc; type: functional; details: route subcutaneous; outline: as §3
Mus musculus [22] = test: Antinociceptive activity in sc dosed acute pain mouse model by tail flick method; type: functional; outline: as §1
Mus musculus [23] = test: Antinociceptive activity in sc dosed in acute pain mouse model by hot plate method; type: functional; outline: as §4
Mus musculus [24] = test: Effect on rectal temperature in mouse at 5000 […], sc; type: functional; details: route subcutaneous; outline: as §3
Mus musculus [25] = test: Effect on rectal temperature in mouse at 20 mg/kg, sc; type: functional; details: route subcutaneous; outline: as §3
Mus musculus [26] = test: Effect on locomotor activity in mouse assessed as spontaneous activity at 10 mg/kg, sc; type: functional; details: route subcutaneous; outline: as §2
Mus musculus [27] = test: Inhibition of nicotine-induced antinociception in acute pain mouse model at 2000 ug/kg, sc by hot plate method; type: functional; parameters: scale not given: the % may be the effect or the level left
Mus musculus [28] = test: Effect on rectal temperature in mouse at 500 […], sc; type: functional; details: route subcutaneous; outline: as §3
Mus musculus [29] = test: Antinociceptive activity in acute pain mouse model at 15 mg/kg, sc by hot plate method; type: functional; details: route subcutaneous; outline: as §4
Mus musculus [30] = test: Effect on rectal temperature in mouse at 10000 µg/kg, sc; details: route subcutaneous

Neuronal acetylcholine receptor; alpha4/beta2, sequence (P09483 whole entry): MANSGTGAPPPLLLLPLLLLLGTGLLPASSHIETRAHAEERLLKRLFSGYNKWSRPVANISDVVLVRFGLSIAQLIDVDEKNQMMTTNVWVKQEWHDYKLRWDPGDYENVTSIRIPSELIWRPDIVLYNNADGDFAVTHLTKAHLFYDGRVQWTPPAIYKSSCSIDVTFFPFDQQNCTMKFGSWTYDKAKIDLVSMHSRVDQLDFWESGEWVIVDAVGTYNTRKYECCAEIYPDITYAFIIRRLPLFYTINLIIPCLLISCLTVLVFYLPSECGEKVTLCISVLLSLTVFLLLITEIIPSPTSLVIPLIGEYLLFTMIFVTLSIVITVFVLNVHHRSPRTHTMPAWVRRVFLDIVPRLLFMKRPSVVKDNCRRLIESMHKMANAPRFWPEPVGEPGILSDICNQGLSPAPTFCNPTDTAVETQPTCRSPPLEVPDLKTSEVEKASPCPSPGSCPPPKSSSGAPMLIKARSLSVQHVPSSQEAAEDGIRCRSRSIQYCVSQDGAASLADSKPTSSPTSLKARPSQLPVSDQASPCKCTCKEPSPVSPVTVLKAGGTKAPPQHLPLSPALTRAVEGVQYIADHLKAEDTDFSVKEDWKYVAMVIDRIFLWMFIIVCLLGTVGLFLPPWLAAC
Neuronal acetylcholine receptor; alpha4/beta2, sequence (P12390 whole entry): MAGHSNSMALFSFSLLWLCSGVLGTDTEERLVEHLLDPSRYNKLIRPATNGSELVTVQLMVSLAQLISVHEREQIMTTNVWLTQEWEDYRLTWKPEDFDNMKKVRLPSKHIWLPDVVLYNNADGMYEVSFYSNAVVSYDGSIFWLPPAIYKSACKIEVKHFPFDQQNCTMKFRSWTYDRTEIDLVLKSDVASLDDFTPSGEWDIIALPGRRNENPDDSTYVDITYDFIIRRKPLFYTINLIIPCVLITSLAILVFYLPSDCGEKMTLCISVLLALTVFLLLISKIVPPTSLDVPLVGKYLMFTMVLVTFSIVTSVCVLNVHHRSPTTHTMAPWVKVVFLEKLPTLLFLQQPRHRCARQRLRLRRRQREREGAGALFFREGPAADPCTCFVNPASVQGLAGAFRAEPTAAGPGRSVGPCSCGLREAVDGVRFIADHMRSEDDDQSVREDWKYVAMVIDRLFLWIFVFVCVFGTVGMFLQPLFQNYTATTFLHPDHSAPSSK
Neuronal acetylcholine receptor subunit alpha-7, sequence (Q05941 whole entry): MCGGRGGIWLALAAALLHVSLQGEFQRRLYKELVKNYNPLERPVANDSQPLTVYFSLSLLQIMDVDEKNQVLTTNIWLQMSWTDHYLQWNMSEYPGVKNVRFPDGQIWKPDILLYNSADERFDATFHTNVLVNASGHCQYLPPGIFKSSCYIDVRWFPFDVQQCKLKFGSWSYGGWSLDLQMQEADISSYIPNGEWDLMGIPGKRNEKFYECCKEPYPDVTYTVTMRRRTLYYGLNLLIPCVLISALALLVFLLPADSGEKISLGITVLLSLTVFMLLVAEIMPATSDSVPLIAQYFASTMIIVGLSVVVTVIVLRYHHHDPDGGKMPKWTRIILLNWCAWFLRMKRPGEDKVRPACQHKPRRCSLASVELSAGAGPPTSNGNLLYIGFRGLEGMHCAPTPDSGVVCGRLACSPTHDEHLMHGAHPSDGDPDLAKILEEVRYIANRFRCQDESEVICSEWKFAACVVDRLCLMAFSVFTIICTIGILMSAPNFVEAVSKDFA
Neuronal acetylcholine receptor subunit alpha-7 (Rattus norvegicus), sequence (Q05941 whole entry): as above

Compound	Activity (Mus musculus [1])	ED50 (Mus musculus [2])	Ki [3]	AD50 (Mus musculus [4])	Ki [5]	Activity (Mus musculus [6])	Activity (Mus musculus [7])	ED50 (Mus musculus [12])	AD50 (Mus musculus [16])	further results
Fc1ccc(-c2cncc(C3CC4CCC3N4)c2)cc1 (configuration not stated)	3%	3000 µg/kg	0.15 nM	13 µg/kg	> 2000 nM	0%	13%			Activity (Mus musculus [8]): 10%; Activity (Mus musculus [9]): -1.6%
Clc1ccc(-c2cncc(C3CC4CCC3N4)c2)cc1 (configuration not stated)	1%	10500 µg/kg	0.21 nM		> 2000 nM	5%	11%			Activity (Mus musculus [10]): 0%; Activity (Mus musculus [11]): 0%; Activity (Mus musculus [9]): 2%
Cl.Cl.c1ccc(-c2cncc(C3CC4CCC3N4)c2)cc1 (racemic)	6%	500 µg/kg	0.5 nM	300 µg/kg		0%	30%	1500 µg/kg		Activity [13]: 7%; Activity (Mus musculus [14]): 10%
Cl.Cl.Fc1cccc(-c2cncc(C3CC4CCC3N4)c2)c1 (racemic)	2%	5000 µg/kg	0.2 nM	3.1 µg/kg	> 2000 nM		8%		3000 µg/kg	Activity (Mus musculus [15]): 0%; Activity (Mus musculus [9]): 0%
Cl.Cl.O=[N+]([O-])c1cccc(-c2cncc(C3CC4CCC3N4)c2)c1 (racemic)		2500 µg/kg	0.17 nM		> 2000 nM			37600 µg/kg		Activity (Mus musculus [17]): 0%; Activity (Mus musculus [18]): 21%; Activity (Mus musculus [19]): 5%
Cl.Cl.Cl.Clc1cccc(-c2cncc(C3CC4CCC3N4)c2)c1 (racemic)		3800 µg/kg	0.17 nM	0.01 µg/kg	> 2000 nM	0%				Activity (Mus musculus [18]): 10%; Activity (Mus musculus [19]): 1%; Activity (Mus musculus [20]): 0%; Activity (Mus musculus [14]): 0%
Cl.Cl.O=[N+]([O-])c1ccc(-c2cncc(C3CC4CCC3N4)c2)cc1 (racemic)	1%	660 µg/kg	0.34 nM	47 µg/kg	> 2000 nM		26%	2900 µg/kg		Activity (Mus musculus [8]): 10%; Activity (Mus musculus [21]): 0%
COc1cccc(-c2cncc(C3CC4CCC3N4)c2)c1.Cl.Cl (racemic)	1%	2900 µg/kg			> 2000 nM		20%			Activity (Mus musculus [10]): 0%; Activity (Mus musculus [15]): 0%; Activity (Mus musculus [11]): 0%; Activity (Mus musculus [9]): 0%
Cl.Fc1ncc(C2CC3CCC2N3)cc1-c1cccc(Cl)c1 (racemic)			0.073 nM	12 µg/kg		0%	14%		450 µg/kg	
Cl.Nc1cccc(-c2cncc(C3CC4CCC3N4)c2)c1 (racemic)		1500 µg/kg	1.16 nM		> 2000 nM			3800 µg/kg		ED50 (Mus musculus [22]): 6 µg/kg; ED50 (Mus musculus [23]): 650 µg/kg
Cl.Nc1ccc(-c2cc(C3CC4CCC3N4)cnc2F)cc1 (racemic)			0.095 nM	5 µg/kg			10%		1800 µg/kg	Activity (Mus musculus [24]): 0%
Cl.Fc1ccc(-c2cc(C3CC4CCC3N4)cnc2F)cc1 (racemic)			0.029 nM	0.5 µg/kg			15%		230 µg/kg	Activity (Mus musculus [21]): 0%
Cl.Nc1ccc(-c2cncc(C3CC4CCC3N4)c2)cc1 (racemic)	6%		0.34 nM	1 µg/kg	> 2000 nM		10%			Activity (Mus musculus [25]): 0%; Activity (Mus musculus [26]): 15%; Activity (Mus musculus [27]): 45%; Activity (Mus musculus [9]): 0%
Cl.O=[N+]([O-])c1cccc(-c2cc(C3CC4CCC3N4)cnc2F)c1 (racemic)			0.053 nM	0.2 µg/kg			20%		130 µg/kg	Activity (Mus musculus [28]): 5%
COc1cccc(-c2cc(C3CC4CCC3N4)cnc2F)c1.Cl (racemic)				8 µg/kg			8%		2000 µg/kg	
Cl.Fc1ncc(C2CC3CCC2N3)cc1-c1ccc(Cl)cc1 (racemic)			0.044 nM	0.3 µg/kg		0%	7%		260 µg/kg	Activity (Mus musculus [26]): 5%
Cl.Fc1ncc(C2CC3CCC2N3)cc1-c1ccccc1 (racemic)				500 µg/kg	> 2000 nM				1200 µg/kg	Activity (Mus musculus [29]): 4%
Cl.O=[N+]([O-])c1ccc(-c2cc(C3CC4CCC3N4)cnc2F)cc1 (racemic)			0.009 nM	3 µg/kg		0%	10%	3500 µg/kg	120 µg/kg	
Cl.Fc1cccc(-c2cc(C3CC4CCC3N4)cnc2F)c1 (racemic)			0.087 nM	5 µg/kg		0%				Activity (Mus musculus [14]): 2%
Cl.Nc1cccc(-c2cc(C3CC4CCC3N4)cnc2F)c1 (racemic)				9 µg/kg			4%		820 µg/kg	Activity (Mus musculus [24]): 5%
Clc1ccc(C2CC3CCC2N3)cn1 (racemic) [EPIBATIDINE]		1 µg/kg						4 µg/kg		ED50 (Mus musculus [22]): 6 µg/kg; ED50 (Mus musculus [23]): 4 µg/kg
c1cncc(C2CC3CCC2N3)c1 (configuration not stated) [DESCHLOROEPIBATIDINE]										ED50 (Mus musculus [22]): 2 µg/kg
CN1CCC[C@@H]1c1cccnc1 [R-NICOTINE]		500 µg/kg						1000 µg/kg		ED50 (Mus musculus [22]): 1300 µg/kg; ED50 (Mus musculus [23]): 650 µg/kg
c1cnc2cc3c(cc2n1)[C@@H]1CNC[C@H]3C1 [VARENICLINE]	11%	2100 µg/kg		0.2 µg/kg			10%	2800 µg/kg	470 µg/kg	Activity (Mus musculus [30]): 0%
